The test system of data set [1] is Mus musculus. As to the kind of experiment: Toxicity in NOD/SCID mouse xenografted with human HepG2 cells expressing CES2 gene assessed as body weight loss at 5 mg/kg, iv administered on day 7, 14 and 21 after tumor implantation measured after 3 weeks. Also on record: dose 5 mg/kg, route intravenous. It counts as organism-based. The conditions noted are these: in vivo, 504 h. The gist of the method: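 Same NOD/SCID N-Hep G2 flank xenograft model: i.v. tail-vein dosing on days 7, 14 and 21 in 5% DMSO/95% D5W, doses in Dox-equivalent mg/kg, 10 mice/group, vehicle controls. Body weight recorded weekly and followed over the first 5 weeks.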

Data set [2] deals with NCI-H1435. As to the kind of experiment: Antitumor activity against human NCI-H1435 cells expressing CES2 gene xenografted in pentyl PABC-doxazolidine-pretreated athymic nude mouse assessed as inhibition of tumor growth at 3 to 4 mg/kg, iv administered on day 56 after tumor implantation. It counts as functional, organism-based. The gist of the method:
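Athymic nude females, 4–6 weeks old, given ~2 × 10⁶ H1435 cells s.c. in the left flank on day 0; 10 mice/group. I.v. tail-vein doses (Dox-equivalent mg/kg) in 5% DMSO/95% D5W on days 7, 14 and 21, with all groups retreated on days 56, 63 and 70; vehicle controls. Caliper volume π × short² × long/6. Cube roots analysed with day-7 size as baseline covariate, by period.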
In general terms: In xenograft studies the graft and the host belong to different species.

The structures appear in SMILES notation. The source made the active and inactive calls. The rule behind the calls is not given here.

Regarding `CCCCCOC(=O)Nc1ccc(COC(=O)N2CO[C@@H]3[C@H](C)O[C@@H](O[C@H]4C[C@](O)(C(=O)CO)Cc5c(O)c6c(c(O)c54)C(=O)c4c(OC)cccc4C6=O)C[C@@H]32)cc1`, the Activity in data set [1] amounted to 18%. Besides, in data set [2], the inhibition result is “Active”.
